Statin myotox sup – suppression of simvastatin myotoxicity | C2C12 myotubes + simvastatin, ATP luminescence, 48 h; scaled: DMSO 0, geranylgeraniol control 100 | 330,000 tested, 0.78% active | rescue of ATP level, % at 7.49 µM;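 active = mean ATP rescue above about 67%, or every replicate alone reaching that limit, limit read from the data, passing the limit was not always enough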;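 also: myotubes were challenged with 10 µM simvastatin during compound exposure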
XiGFP reactiv – X-chromosome reactivation activator | XiGFP mouse fibroblasts, % GFP-positive cells imaging, 3 d; cells co-treated with 5-aza-dC sensitizer; scaled so ellipticine positive control = 100% | activation, % at 7.58 µM | 360,000 tested, 0.055% active | AID 743238;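 active = mean normalized replicate activation at least 10% and every replicate at or above 10%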
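System: 68-5-11 XiGFP fibroblast line | Buffer or medium: DMEM containing 5-aza-dC | Compound: Single point | Times: Compounds 3 days, fix/stain 15 min at room temperature | Benchmarks: Positive control ellipticine, 6 µM final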
Cneo AK release – Cryptococcus neoformans lysis via adenylate kinase release; C. neoformans lysis, adenylate kinase release luminescence, 4 h; normalised: neutral wells 0, clomiphene wells 100; lysis activity, % at 15 µM; 360,000 tested, 0.2% active;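 active = mean lysis activity across replicates of at least 80%, whatever share of replicates individually reach that level; inactive = mean lysis activity below 80%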
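Assay system: C. neoformans cells. Amount: yeast cell density of 5 × 10^6 cells/mL. Technique: AK luminescence. Buffer or medium: YPD. Times: static 4 h at 37 °C with compound, 1 h detection. Dosing: single-point compound dose. Read-out: lysis from increased AK signal.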
DENV2 CPE – inhibitors of DENV2 cytopathic effect; DENV2-infected cells, cytopathic effect rescue, plate reader; CPE inhibition, % at 9.99 µM; 350,000 tested, 1.7% active; in the data active = CPE inhibition above about 20%, passing the limit was not always enough; tested in BHK-21 cells
Each line names hits and unclear results; the compound was inactive in the other large screens; ! = not confirmed by another sample. This is a sample that favours compounds with a hit; in the whole collection about 2.1% have one here.

O=C(C[C@@H]1CC[C@H]2[C@@H](COC[C@H](O)CN2CCc2ccccc2)O1)NCc1ccc(Oc2ccccc2)cc1	DENV2 CPE 24
COc1cc2c(C(=O)NCCCN3CCN(c4cccc(Cl)c4)CC3)cn(C)c(=O)c2cc1OC	Statin myotox sup 122 (no result: XiGFP reactiv, DENV2 CPE)
COC(=O)[C@@H]1C[C@@H]2CC[C@@H](O)C[C@@H]2N1Cc1ccc(Cl)cc1	none
O=C(NCc1nnnn1-c1ccc(F)cc1)c1ccc([N+](=O)[O-])o1	Statin myotox sup 69.5 (no result: Cneo AK release)
C[C@@H]1CN([C@H](C)CO)C(=O)c2cc(N(C)C)ccc2O[C@@H]1CN(C)C(=O)Nc1ccc(C(F)(F)F)cc1	Cneo AK release 107
CO[C@@H]1CC[C@H]2CCN(C)C(=O)C[C@H](c3ccccc3)CN(C)C(=O)c3cc(C#N)ccc3OC[C@@H]1O2	DENV2 CPE 52
CCCNC(=O)N[C@H]1C=C[C@H](CC(=O)N2CCN(C)CC2)O[C@H]1CO	none
COCCNC(=O)C[C@@H]1CC[C@@H]2[C@H](COC[C@@H](O)CN2S(=O)(=O)c2ccccc2C)O1	Cneo AK release 91
CCCOc1ccc(C(=O)C(CN2CCOCC2)c2ccccc2)cc1 (stereo not given)	Statin myotox sup 78.5 (no result: XiGFP reactiv, DENV2 CPE)
C[C@@H]1CCCCO[C@H](CN(C)CC2CC2)[C@H](C)CN([C@@H](C)CO)C(=O)c2cc(NS(=O)(=O)c3cccs3)ccc2O1	DENV2 CPE 41.6 (no result: Statin myotox sup, Cneo AK release)
CO[C@H]1CN(C)C(=O)c2cc(NS(C)(=O)=O)ccc2OC[C@@H](C)N(C(=O)CN(C)C)C[C@@H]1C	none
CCC(=O)N1C[C@H](O)COC[C@H]2O[C@@H](CC(=O)NCc3ccc(Oc4ccccc4)cc3)CC[C@@H]21	DENV2 CPE 92
CCOC(=O)[C@]12CCCC=C1N(CCc1ccc(OC)c(OC)c1)C(=O)[C@H](CC(=O)NCCCN1CCCC1=O)C2	none (no result: Statin myotox sup, Cneo AK release)
C[C@@H]1CCCCO[C@H](CN(C)S(=O)(=O)c2ccc(Cl)cc2)[C@@H](C)CN([C@@H](C)CO)C(=O)c2cc(NC(=O)c3ccccc3)ccc2O1	none (no result: Statin myotox sup)
C[C@@H]1CCCCO[C@H](CN(C)S(=O)(=O)c2cccs2)[C@@H](C)CN([C@H](C)CO)C(=O)c2cc(NS(=O)(=O)c3cccs3)ccc2O1	DENV2 CPE 59.4 (no result: Statin myotox sup)
O=C(C[C@@H]1CC[C@@H]2[C@H](COC[C@H](O)CN2C(=O)c2cc(Cl)cc(Cl)c2)O1)N1CCc2ccccc2C1	Statin myotox sup 91
O=C([C@H]1[C@H](CO)[C@H]2Cn3c(cccc3=O)[C@@H]1N2CC1CCCCC1)N1CCOCC1	DENV2 CPE 62.9
COCCNC(=O)c1cc(-c2ccccc2C)n(CC2CC(c3cccc([N+](=O)[O-])c3)=NO2)n1 (stereo not given)	none
O=C(N[C@@H]1CC[C@H](CCNS(=O)(=O)c2ccc(Cl)cc2)O[C@H]1CO)c1ccccn1	none
Cc1ccc(CN2C(=O)CCC2(C)c2nnnn2Cc2ccccc2)cc1 (stereo not given)	DENV2 CPE inconclusive (no result: Statin myotox sup, Cneo AK release)
CO[C@@H]1CN(C)C(=O)c2ccc(NC(=O)Nc3ccc(F)cc3)cc2OC[C@H](C)NC[C@@H]1C	DENV2 CPE 36
CC(C)c1cn(CC[C@@H]2CC[C@H](N)[C@@H](CO)O2)nn1	none
C[C@H]1CN([C@@H](C)CO)C(=O)c2cc(C#Cc3ccccc3F)cnc2O[C@H]1CN(C)C(=O)C1CCOCC1	none
CCCOc1ccc(C(=O)C(c2ccccc2)N2CCOCC2)cc1 (stereo not given)	none (no result: XiGFP reactiv, DENV2 CPE)
CO[C@@H]1CN(C)C(=O)c2ccc(NC(=O)C3CCOCC3)cc2OC[C@H](C)N(CC2CC2)C[C@@H]1C	none
CCC(=O)N1[C@@H]2c3cccc(=O)n3C[C@@H]2[C@@H](CO)[C@@H]1C(=O)NCC1CC1	none
COCC(=O)Nc1ccc2c(c1)C(=O)N(C)C[C@@H](OC)[C@H](C)CN(Cc1cncnc1)[C@H](C)CO2	none
COc1ccc2c3c([nH]c2c1)[C@@H](CO)N(Cc1ccncc1)CC31CN(CC2CCOCC2)C1	none (no result: Statin myotox sup, Cneo AK release)
CNC(=O)Cn1nc(C)c2ccccc2c1=O	none (no result: Statin myotox sup, XiGFP reactiv, DENV2 CPE)
CC(=O)N1CC[C@@H]2[C@@H](CO)N(C)c3ccc(-c4cccc(F)c4)cc3[C@@H]21	none
COc1ccccc1/C=N/NC(=S)NCc1ccco1	Cneo AK release 89.3 (no result: Statin myotox sup)
C[C@H]1CN([C@@H](C)CO)C(=O)c2cccc(NC(=O)c3ccncc3)c2O[C@@H]1CN(C)Cc1ccc(Oc2ccccc2)cc1	none (no result: XiGFP reactiv)
CN(C)CC(=O)N1[C@H](CO)[C@@H](c2ccc(C#CC3CCCCC3)cc2)[C@@H]1C#N	none
CCCCn1nnnc1C1(C)CCC(=O)N1Cc1ccc(OC)cc1 (stereo not given)	none (no result: Statin myotox sup, Cneo AK release)
Cc1noc(C)c1NC(=O)N(C)C[C@@H]1Oc2ncc(C#CCN(C)C)cc2C(=O)N([C@@H](C)CO)C[C@@H]1C	DENV2 CPE 25
COc1ccc(S(=O)(=O)N2CC3(CN(C(=O)CN(C)C)[C@H](CO)c4c3c3ccc(OC)cc3n4C)C2)cc1	DENV2 CPE 102 (no result: Statin myotox sup, Cneo AK release)
Cc1ccc(S(=O)(=O)N(C)C[C@H]2Oc3ccc(NC(=O)CCCN(C)C)cc3CC(=O)N([C@@H](C)CO)C[C@H]2C)cc1	DENV2 CPE 43
CO[C@@H]1CN(C)C(=O)c2ccc(NS(=O)(=O)c3ccccc3)cc2OC[C@H](C)NC[C@@H]1C	none
Cc1ccc(Cn2cc(CN3CC(N(C)C)CS3(=O)=O)nn2)cc1 (stereo not given)	DENV2 CPE 23 (no result: Statin myotox sup, Cneo AK release)
Cc1ccc(Nc2nc3nonc3nc2N(C)C)cc1	Statin myotox sup 88 (no result: XiGFP reactiv, DENV2 CPE)
O=C(Nc1ccc(F)cc1)N1CC(=O)N2[C@H](CO)[C@H](c3ccc(C#CC4CC4)cc3)[C@H]2C1	DENV2 CPE 35 (no result: Statin myotox sup, Cneo AK release)
Cc1ccccc1S(=O)(=O)N1CC[C@@H]2[C@H](CO)N(C)c3ccc(Br)cc3[C@@H]21	none
CC(C)NC(=O)Nc1cccc2c1O[C@H](CN(C)C(=O)Nc1ccccc1)[C@@H](C)CN([C@@H](C)CO)C2=O	DENV2 CPE 47.5
C[C@@H]1CCCCO[C@@H](CN(C)C(=O)NC2CCCCC2)[C@H](C)CN([C@@H](C)CO)C(=O)c2cc(NS(=O)(=O)c3cn(C)cn3)ccc2O1	Cneo AK release 100.8
Cc1cccc(-c2noc(CCC(=O)N3CCN(c4cc(C)ccc4C)CC3)n2)c1	none
O=S(=O)(c1cccs1)N1CCCCN2[C@H](CO)[C@H](c3ccc(C4=CCCC4)cc3)[C@@H]2C1	DENV2 CPE 46
CC(C)CC#Cc1ccc2c(c1)O[C@@H](CN(C)Cc1ccncc1)[C@@H](C)CN([C@H](C)CO)S2(=O)=O	none
COc1ccc(S(=O)(=O)N2CCC(C(=O)NCCC(=O)NCc3cccnc3)CC2)cc1	DENV2 CPE 75
CC(=O)C1=C(O)C(=O)N(CCc2ccccc2)C1c1ccccc1[N+](=O)[O-] (stereo not given)	DENV2 CPE 30.5 (no result: Statin myotox sup, Cneo AK release)
C[C@@H]1CN([C@H](C)CO)C(=O)c2cc(C#Cc3ccccc3F)cnc2O[C@H]1CN(C)C(=O)C1CCOCC1	DENV2 CPE 35
